# Assay outcomes as filed in PubChem.
# CHO parental Ca: counter-screen for OX1R antagonists: effect in parental CHO cells; parental CHO-K1, ATP-induced calcium, Fluo-8 fluorescence; inhibition, % at 5.6 µM; 0.63% of 330,000 active; AID 463079;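 active means inhibition above that plate's mean sample inhibition plus 3 SD, cut at about 26% in these data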
#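 Measured by: calcium-sensitive Fluo-8 fluorescence / Test system: CHO parental line / Controls: ATP-challenged DMSO wells low, unchallenged DMSO wells high / Measure: % inhibition / Compound: single nominal dose of 5.6 µM per compound / Replicates: single well per compound, no replicates / Reagent: ATP as calcium-mobilizing challenge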
# TAAR1 antagonist: human TAAR1 antagonism. CHO RD-HGA16 TAAR1, Fluo-8 calcium fluorescence, antagonist. inhibition, % at 3 µM. 1.5% of 360,000 active. AID 624466;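 active means inhibition above a per-plate cutoff, the mean inhibition of test compounds on that plate plus 3 SD, cut at about 49% in these data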
#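 Test system: RD-HGA16 CHO cells with stable hTAAR1 and Gα16 / Probe or stimulus: EC80 β-phenethylamine stimulus / Times: seeding 17-24 h prior, 75-min 37 °C, 30-min RT dye loading / Detection: Fluo-8 calcium-sensitive fluorescence / Read-out basis: % inhibition scaled between DMSO and EC80 PEA controls / Repeats: singlicate, one well per test compound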
# TAAR1 agonist: human TAAR1 agonism. CHO RD-HGA16 TAAR1, Fluo-8 calcium fluorescence; vehicle wells 0%, saturating PEA agonist 100%. activation, % at 3 µM. 0.99% of 360,000 active. Q96RJ0;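 active means activation above the mean activation of all test compounds in the run plus 3 SD, cut at about 38% in these data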
#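 Signal – calcium-sensitive Fluo-8 signal, excitation 470-495, emission 515-575 nm · System – RD-HGA16 (CHO) cells co-expressing Gα16 and hTAAR1 · Incubation – 17-24 h seeding, 75 min 37 °C dye, 30 min RT · Compound dosing – 3 µM single concentration · Repeats – no replicates (n 1)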
# GPR7 antagonist: antagonists of human GPR7 (neuropeptides B/W receptor 1); AID 1861; 1.1% of 290,000 active; GPR7-expressing cells, fluorescence antagonist assay; inhibition, % at 4.4 µM; in the data active means inhibition above about 16%, passing the limit was not always enough;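 further: cells stimulated with the agonist NPW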
# OX1R antag-1: OX1R (human) antagonism; O43613; OX1R-expressing cells, FRET antagonist read-out; inhibition, % at 6.6 µM; 1.8% of 330,000 active; AID 485270; in the data active means inhibition mostly above about 38%, no sharp cut-off; inactive means mostly below about 40%
# Target sequence (O43613 whole entry, looked up): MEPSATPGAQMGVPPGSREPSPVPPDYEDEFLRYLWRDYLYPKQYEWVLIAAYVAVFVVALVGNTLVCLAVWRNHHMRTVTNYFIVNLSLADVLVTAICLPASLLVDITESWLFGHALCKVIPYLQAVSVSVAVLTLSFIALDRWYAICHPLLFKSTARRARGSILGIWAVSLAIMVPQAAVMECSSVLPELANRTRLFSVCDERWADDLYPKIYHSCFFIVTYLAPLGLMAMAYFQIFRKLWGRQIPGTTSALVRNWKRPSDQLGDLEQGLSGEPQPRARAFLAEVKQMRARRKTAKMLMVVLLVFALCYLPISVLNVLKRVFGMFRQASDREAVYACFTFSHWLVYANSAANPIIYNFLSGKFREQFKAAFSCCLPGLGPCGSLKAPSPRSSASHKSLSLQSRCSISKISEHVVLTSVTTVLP
# OX1R antag-2: blocks the human orexin 1 receptor. CHO/OX1R cells, Fluo-8 calcium fluorescence, orexin A. inhibition, % at 5 µM. 0.43% of 330,000 active. AID 434989;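 active means inhibition above its plate's threshold, mean inhibition of all tested compounds on the plate plus 3 SD, cut at about 37% in these data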
# Hits are given with their value; 0 = inactive; - = no result shown. The list is not random: actives were taken first. Their share in the collection is about 4.6%.
SMILES,CHO parental Ca,TAAR1 antagonist,TAAR1 agonist,GPR7 antagonist,OX1R antag-1,OX1R antag-2
COC(=O)c1ccc(CSc2nc3c(cnn3-c3ccccc3)c(=O)[nH]2)o1,0,0,0,0,55,0
CCN(Cc1ccccc1)C(=O)c1cc2c(=O)oc3ccc(C)cc3c2s1,0,83,0,0,0,0
O=C(NCC1CC1)c1csc([C@@H]2O[C@H](CO)[C@H](O)[C@H](O)[C@H]2O)n1,-,0,0,-,-,-
CC1OC(c2ccccc2)OC2COC(c3ccccc3)OC12 (stereo not given),-,0,0,-,-,-
Cc1nonc1OCCCNc1ccc([N+](=O)[O-])cc1Cl,0,0,0,0,0,0
CCOC(=O)c1c(C)[nH]c(C)c1C(=O)COC(=O)/C=C/c1ccccc1[N+](=O)[O-],0,0,0,-,35.3,0
O=S(=O)(NCC1CCCO1)c1ccc(-c2ccc(S(=O)(=O)NCC3CCCO3)cc2)cc1 (stereo not given),40.7,0,0,0,0,40.0
O=C(c1cccc(S(=O)(=O)N2CCN(c3ccccc3)CC2)c1)N1CCCC(C(F)(F)F)C1 (stereo not given),33.8,0,0,-,0,0
COCOc1cccc(CN2CCC2(C)C(=O)Nc2ccc(C)cc2)c1 (stereo not given),-,0,0,-,-,-
Cc1ccccc1NC(=O)CSc1nnc2ccc(-c3ccccn3)nn12,0,0,0,-,55,0
CC(C)=CCCC(C)c1cc(C(=O)NCCc2ccc(O)cc2)c(N)s1 (stereo not given),-,0,40.5,-,-,-
COC(=O)C1=C(C)N(Cc2ccc(C(F)(F)F)cc2)C(=NCc2cc(OC)c(OC)c(OC)c2)NC1c1cccc(Cl)c1 (stereo not given),-,0,0,-,-,-
N#C/C(=C(/O)CSc1ccccn1)c1nc2ccccc2s1,65.5,0,0,0,0,70.6
CCCc1ccc(Oc2c(-c3ccc(O)c(C)c3O)n[nH]c2C)cc1,28.7,0,0,0,0,0
CC(=O)c1cccc(NC(=O)COC(=O)c2ccc3c(c2)OCO3)c1,0,0,0,-,0,0
O=C(NCc1ccc(F)cc1)c1ccc(N2CCc3ccccc32)c([N+](=O)[O-])c1,0,51.5,0,0,0,0
Cc1c(NC(=O)C(C)c2ccc(CC(C)C)cc2)c(=O)n(-c2ccccc2)n1C (stereo not given),0,0,0,0,0,0
Nc1ccn([C@@H]2O[C@H](C(=O)N[C@H](Cc3ccccc3)C(=O)N3CCN(CC(=O)N4CCCC4)CC3)[C@@H](O)[C@H]2O)c(=O)n1,-,0,0,-,-,-
CCOC(=O)Cn1c(COc2ccccc2OC)[n+](C)c2ccccc21,0,0,0,-,0,0
COc1cc(/C=C/C(=O)OCC(=O)Nc2nnc(-c3ccccc3)o2)cc(OC)c1OC,0,0,0,-,72.0,0
COc1cccc(C(=O)NCc2ccc3c(c2)OCO3)c1OC,-,0,0,0,-,-
CCN(C(=O)Cn1cnc2cc([N+](=O)[O-])ccc2c1=O)C1CCS(=O)(=O)C1 (stereo not given),0,0,0,0,62.6,0
CC(C)N(C(=O)CSc1nc2ccccc2n1-c1ccccc1)C(C)C,0,0,0,0,54.7,0
Cc1nc2ccccc2c2c1CC(C(C)(Cl)Br)O2 (stereo not given),50.8,0,0,0,0,0
NC(c1csc(Nc2nncc3ccccc23)n1)c1ccccc1Cl (stereo not given),-,0,50,-,-,-
SMILES,CHO parental Ca,TAAR1 antagonist,TAAR1 agonist,GPR7 antagonist,OX1R antag-1,OX1R antag-2
O=C(O)[C@@H]1C[C@@H](O)CN1,-,0,0,-,-,-
O=C(COC(=O)c1n[nH]c2ccccc12)Nc1ccc(S(=O)(=O)N2CCCC2)cc1,0,0,0,17.4,0,0
O=C(NCc1cccc(C(F)(F)F)c1)c1cc(Cl)ccc1Cl,0,0,0,0,0,0
CCNS(=O)(=O)c1ccc(NC(=S)NCC2CCCO2)cc1 (stereo not given),0,0,0,0,0,0
CCc1cccc(C)c1NC(=O)CN1C(=O)NC(C)(CCC(C)C)C1=O (stereo not given),0,0,0,-,0,0
CC1CCCC(C)N1C(=O)Cn1cnc2cc([N+](=O)[O-])ccc2c1=O (stereo not given),0,0,0,0,114.0,0
O=C(COC(=O)/C=C/c1ccc(Cl)cc1)Nc1ccc2[nH]c(=O)[nH]c2c1,0,0,0,-,0,0
COc1ccc(S(=O)(=O)N(C)CC(=O)NCCc2ccccc2)cc1OC,0,0,0,0,0,0
COc1c(C)cccc1C(=O)Nc1ccc(N2CCN(C(=O)c3ccccc3C)CC2)cc1,0,55.3,0,0,0,0
C=CCc1ccccc1OCC(O)CN1CCN(CCN2C(=O)c3cccc4cccc(c34)C2=O)CC1 (stereo not given),0,0,0,0,0,0
